Measurements from ChEMBL document CHEMBL1122206, “Use of adenine nucleotide derivatives to assess the potential of exo-active-site-directed reagents as species- or isozyme-specific enzyme inactivators. 5. Interactions of adenosine 5'-triphosphate derivatives with rat pyruvate kinases, Escherichia coli thymidine kinase, and yeast and rat …” (1982).

What was measured:
[1] = Substrate concentration for half maximal velocity was reported for yeast hexokinase
Outline: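 Coupled glucose-6-phosphate dehydrogenase/NADP assay: A340 rate at 22 °C in 0.05 M Tris-HCl pH 7.6 with 6.6 mM MgCl2, 10 mM α-D-glucose and 0.93 mM NADP, nucleotide varied. KM was taken from linear double-reciprocal plots. Rat HK I and III came from electrofocused, dialysed liver extract, HK II from dialysed muscle extract, and yeast HK was isoelectric-focused.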

[2] = Compound was tested for substrate constants with yeast hexokinase. Maximal velocity Vmax was reported
Outline: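 Hexokinase KM and Vmax taken from linear double-reciprocal plots of initial velocity vs. nucleotide level. Assays at 22 °C, coupled to glucose-6-phosphate dehydrogenase (A340), in 0.05 M Tris-HCl pH 7.6 with 6.6 mM MgCl2, 10 mM glucose and 0.93 mM NADP. Yeast HK was isoelectric-focused. Rat HK I and III came from liver, HK II from muscle (male Sprague-Dawley).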

[3] = biological target: T1, Hexokinase-2 (Rattus norvegicus) (UniProt P27881); assay: Substrate activity against Rat hexokinase II as 1:1 Mg complex at 5.0 mM
T1 sequence (whole entry): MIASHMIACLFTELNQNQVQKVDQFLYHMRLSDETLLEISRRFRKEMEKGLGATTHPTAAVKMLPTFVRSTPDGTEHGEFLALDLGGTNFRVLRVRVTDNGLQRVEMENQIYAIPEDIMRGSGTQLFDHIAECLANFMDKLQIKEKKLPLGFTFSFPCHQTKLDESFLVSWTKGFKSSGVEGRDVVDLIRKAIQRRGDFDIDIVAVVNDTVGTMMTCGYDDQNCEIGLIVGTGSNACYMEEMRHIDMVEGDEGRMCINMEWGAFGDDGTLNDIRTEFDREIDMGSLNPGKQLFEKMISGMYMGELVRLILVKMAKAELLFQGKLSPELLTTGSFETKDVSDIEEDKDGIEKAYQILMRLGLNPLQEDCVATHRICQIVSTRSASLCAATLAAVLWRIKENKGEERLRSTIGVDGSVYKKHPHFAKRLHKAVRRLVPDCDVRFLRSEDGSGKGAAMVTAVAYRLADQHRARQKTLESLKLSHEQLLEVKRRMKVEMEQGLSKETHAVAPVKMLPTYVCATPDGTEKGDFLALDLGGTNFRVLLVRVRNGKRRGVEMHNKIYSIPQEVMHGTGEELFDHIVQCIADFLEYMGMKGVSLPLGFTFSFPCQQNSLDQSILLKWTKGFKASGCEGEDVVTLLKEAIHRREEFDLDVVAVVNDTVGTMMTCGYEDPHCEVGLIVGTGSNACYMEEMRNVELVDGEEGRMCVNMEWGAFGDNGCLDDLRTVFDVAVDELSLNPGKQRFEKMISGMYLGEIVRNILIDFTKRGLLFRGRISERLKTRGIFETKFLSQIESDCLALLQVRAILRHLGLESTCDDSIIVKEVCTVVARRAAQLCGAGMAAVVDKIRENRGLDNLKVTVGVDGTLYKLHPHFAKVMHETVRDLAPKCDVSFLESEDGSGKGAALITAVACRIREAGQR
Outline: (§1)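 Hexokinase activity read at 22 °C as A340 change, coupled to glucose-6-phosphate dehydrogenase, in 0.05 M Tris-HCl pH 7.6 with 6.6 mM MgCl2, 10 mM α-D-glucose and 0.93 mM NADP. Donor was 5.0 mM MgATP derivative (1:1 Mg complex) in place of ATP. Yeast HK was isoelectric-focused. Rat HK I and III came from electrofocused liver extract, HK II from dialysed muscle extract.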

[4] = biological target: T2, Hexokinase-1 (Rattus norvegicus) (UniProt P05708); assay: Substrate activity for rat hexokinase I as 1:1 Mg complex at 5.0 mM; outline: as §1
T2 sequence (whole entry): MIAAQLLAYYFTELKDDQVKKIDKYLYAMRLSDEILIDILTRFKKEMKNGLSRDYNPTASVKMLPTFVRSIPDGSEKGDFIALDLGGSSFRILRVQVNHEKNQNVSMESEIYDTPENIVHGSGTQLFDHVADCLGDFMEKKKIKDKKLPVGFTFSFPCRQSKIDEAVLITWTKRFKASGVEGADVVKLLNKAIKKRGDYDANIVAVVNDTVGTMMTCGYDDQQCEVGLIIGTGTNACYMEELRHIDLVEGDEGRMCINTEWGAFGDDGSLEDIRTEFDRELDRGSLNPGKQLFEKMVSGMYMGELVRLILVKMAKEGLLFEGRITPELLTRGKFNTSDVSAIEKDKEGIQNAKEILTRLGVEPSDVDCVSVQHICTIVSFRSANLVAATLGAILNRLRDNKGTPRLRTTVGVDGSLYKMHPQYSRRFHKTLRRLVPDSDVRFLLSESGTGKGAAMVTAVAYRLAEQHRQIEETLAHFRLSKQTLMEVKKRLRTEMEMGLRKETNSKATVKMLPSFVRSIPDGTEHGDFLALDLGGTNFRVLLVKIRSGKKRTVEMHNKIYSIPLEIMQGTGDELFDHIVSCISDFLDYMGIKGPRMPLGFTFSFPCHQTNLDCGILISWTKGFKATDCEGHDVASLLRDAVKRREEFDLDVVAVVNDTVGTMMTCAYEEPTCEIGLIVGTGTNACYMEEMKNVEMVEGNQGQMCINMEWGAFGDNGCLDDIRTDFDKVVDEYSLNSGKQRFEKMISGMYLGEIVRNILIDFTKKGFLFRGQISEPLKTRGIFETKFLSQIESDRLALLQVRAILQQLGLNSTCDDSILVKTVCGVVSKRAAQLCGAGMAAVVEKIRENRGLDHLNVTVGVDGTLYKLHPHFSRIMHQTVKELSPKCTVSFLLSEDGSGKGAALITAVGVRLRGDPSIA

[5] = biological target: T3, Hexokinase-3 (Rattus norvegicus) (UniProt P27926); assay: Substrate activity for rat hexokinase III as 1:1 Mg complex at 5.0 mM; outline: as §1
T3 sequence (whole entry): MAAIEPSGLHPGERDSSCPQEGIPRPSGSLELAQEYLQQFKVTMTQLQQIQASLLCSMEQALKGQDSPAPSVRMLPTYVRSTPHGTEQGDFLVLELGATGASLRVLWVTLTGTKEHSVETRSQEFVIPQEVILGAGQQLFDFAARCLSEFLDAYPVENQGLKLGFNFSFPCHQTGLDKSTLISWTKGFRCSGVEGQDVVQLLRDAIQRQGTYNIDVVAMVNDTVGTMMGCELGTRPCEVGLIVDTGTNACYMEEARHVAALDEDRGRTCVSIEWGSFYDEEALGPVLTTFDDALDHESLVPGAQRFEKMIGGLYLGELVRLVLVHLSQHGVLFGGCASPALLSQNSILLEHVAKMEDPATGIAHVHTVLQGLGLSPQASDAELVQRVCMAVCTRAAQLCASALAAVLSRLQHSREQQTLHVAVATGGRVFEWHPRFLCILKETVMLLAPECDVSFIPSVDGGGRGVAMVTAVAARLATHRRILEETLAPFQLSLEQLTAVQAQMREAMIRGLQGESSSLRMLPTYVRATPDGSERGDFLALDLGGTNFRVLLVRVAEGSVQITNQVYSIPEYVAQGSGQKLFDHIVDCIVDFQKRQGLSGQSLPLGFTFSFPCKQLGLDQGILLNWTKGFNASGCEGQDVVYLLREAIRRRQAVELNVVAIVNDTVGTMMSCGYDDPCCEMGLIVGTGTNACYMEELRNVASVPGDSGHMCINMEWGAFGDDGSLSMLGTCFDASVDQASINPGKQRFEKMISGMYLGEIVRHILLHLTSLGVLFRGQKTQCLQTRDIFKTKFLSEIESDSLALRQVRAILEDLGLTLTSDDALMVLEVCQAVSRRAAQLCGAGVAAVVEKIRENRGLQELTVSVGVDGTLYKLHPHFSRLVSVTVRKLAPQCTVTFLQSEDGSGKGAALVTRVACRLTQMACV

[6] = system: Saccharomyces cerevisiae; assay: Substrate activity against yeast hexokinase as 1:1 Mg complexes at 5.0 mM; outline: as §1
[7] = Tested for the velocity of 2.8 mM compound relative to that of 2.8 mM MgATP in the assay
Outline: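 E. coli TK substrate test. 0.5 h after adding inhibitor, the mixture was diluted to 2.8 mM derivative in thymidine assay medium without ATP and with 1.42 mM MnCl2. Incubated 15 min at 37 °C, in the linear range. [14C]TMP formed was compared with that from 2.8 mM ATP under the same conditions.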

[8] = biological target: T1, Hexokinase-2 (Rattus norvegicus); assay: Time dependent inhibition of hexokinase 2 activity after 6 h, at 5 mM compound
[9] = biological target: T2, Hexokinase-1 (Rattus norvegicus); assay: Time dependent inhibition of Hexokinase type I activity after 6 h, at 22 degrees celsius, at 5 mM compound
[10] = biological target: Thymidine kinase (Escherichia coli) (UniProt P23331); assay: Compound was tested for the initial inhibition of thymidine kinase by 1.4 mM compound in the presence of 5.7 mM ATP in Escherichia coli
Thymidine kinase (Escherichia coli), sequence (P23331 whole entry, looked up): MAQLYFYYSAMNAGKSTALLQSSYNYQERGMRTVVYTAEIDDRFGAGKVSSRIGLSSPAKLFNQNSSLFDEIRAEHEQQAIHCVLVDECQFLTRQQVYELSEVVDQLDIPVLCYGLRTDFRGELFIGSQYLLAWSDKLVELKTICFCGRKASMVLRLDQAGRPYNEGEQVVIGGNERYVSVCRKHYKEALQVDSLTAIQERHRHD

[11] = system: Saccharomyces cerevisiae; assay: Compound was tested for time dependent inhibition of hexokinase activity after 6 hr, at 22 degrees celsius, with 5 mM ATP derivative in yeast hexokinase
[12] = biological target: Thymidine kinase (Escherichia coli) (UniProt P23331); assay: Compound was tested for the lose of thymidine kinase activity after 6 hr, at 0 degrees celsius, with 10 mM ATP derivative. values were expressed in percent
[13] = biological target: T3, Hexokinase-3 (Rattus norvegicus); assay: Time dependent inhibition of Hexokinase type III activity after 6 h, at 22 degrees celsius, at 5 mM
[14] = biological target: Thymidine kinase (Escherichia coli) (UniProt P23331); assay: Compound was tested for the initial inhibition of thymidine kinase by 1.4 mM compound in the presence of 5.7 mM ATP
[15] = system: Saccharomyces cerevisiae; assay: Time dependent inhibition of hexokinase activity after 6 hr, at 22 degrees celsius, with 5 mM ATP derivative in yeast.
[16] = biological target: Thymidine kinase (Escherichia coli) (UniProt P23331); assay: Compound was tested for the loss of thymidine kinase activity from Escherichia coli after 6 hr at 0 degrees C at 10 mM
[17] = biological target: T3, Hexokinase-3 (Rattus norvegicus); assay: Time dependent inhibition of Hexokinase type III activity after 6 hr, at 22 degrees celsius, at 5 mM compound

CN(CCCCN(C)c1ncnc2c1ncn2[C@@H]1O[C@H](COP(=O)(O)OP(=O)(O)OP(=O)(O)O)[C@@H](O)[C@H]1O)C(=O)CCCCCNC(=O)OCc1ccccc1
Km [1]: 300 µM
Vmax [2]: 75%

CN(CCCCCCN(C)c1ncnc2c1ncn2[C@@H]1O[C@H](COP(=O)(O)OP(=O)(O)OP(=O)(O)O)[C@@H](O)[C@H]1O)C(=O)CCCCCCNC(=O)CI
Relative velocity [3]: 0.85
Relative velocity [4]: 1.66
Relative velocity [5]: 2.06
Relative velocity [6]: 0.94
Velocity [7]: 57%
inhibition [8]: 0%
inhibition [9]: 0%
inhibition [10]: 16%
inhibition [11]: 0%
inhibition [12]: 0%

CN(CCCN(C)C(=O)CCCCNc1ncnc2c1ncn2[C@@H]1O[C@H](COP(=O)(O)OP(=O)(O)OP(=O)(O)O)[C@@H](O)[C@H]1O)C(=O)CCCCNC(=O)CI
Velocity [7]: > 34%
inhibition [8]: 0%
inhibition [13]: 0%
inhibition [9]: 0%
inhibition [14]: 5%
inhibition [15]: 0%
inhibition [16]: 51%

O=C(CI)NCCCCCCC(=O)NCCCNc1ncnc2c1ncn2[C@@H]1O[C@H](COP(=O)(O)OP(=O)(O)OP(=O)(O)O)[C@@H](O)[C@H]1O
Velocity [7]: > 25%
inhibition [8]: 0%
inhibition [9]: 0%
inhibition [14]: 28%
inhibition [15]: 0%
inhibition [16]: 58%

CN(CCCCN(C)C(=O)CCCCNc1ncnc2c1ncn2[C@@H]1O[C@H](COP(=O)(O)OP(=O)(O)OP(=O)(O)O)[C@@H](O)[C@H]1O)C(=O)CCCCNC(=O)CI
Velocity [7]: 34%
inhibition [8]: 0%
inhibition [13]: 0%
inhibition [9]: 0%
inhibition [14]: 9%
inhibition [15]: 0%
inhibition [16]: 0%

O=C(CI)NCCCCCC(=O)NCCCNc1ncnc2c1ncn2[C@@H]1O[C@H](COP(=O)(O)OP(=O)(O)OP(=O)(O)O)[C@@H](O)[C@H]1O
Relative velocity [3]: 0.57
Relative velocity [4]: 0.79
Relative velocity [5]: 1.04
Relative velocity [6]: 1.06
Velocity [7]: > 39%
inhibition [13]: 0%
inhibition [9]: 0%
inhibition [14]: 13%
inhibition [15]: 0%
inhibition [16]: 74%

O=C(CI)NCCCCCNc1ncnc2c1ncn2[C@@H]1O[C@H](COP(=O)(O)OP(=O)(O)OP(=O)(O)O)[C@@H](O)[C@H]1O
Relative velocity [3]: 0.6
Relative velocity [4]: 0.92
Relative velocity [5]: 1.31
Relative velocity [6]: 0.75
Velocity [7]: 13%
inhibition [17]: 0%
inhibition [14]: 26%
inhibition [15]: 0%
inhibition [16]: 0%

O=C(CI)NCCCCC(=O)NCCCCCCNc1ncnc2c1ncn2[C@@H]1O[C@H](COP(=O)(O)OP(=O)(O)OP(=O)(O)O)[C@@H](O)[C@H]1O
Velocity [7]: 39%
inhibition [8]: 0%
inhibition [13]: 0%
inhibition [9]: 0%
inhibition [14]: 12%
inhibition [15]: 0%
inhibition [16]: 0%

CN(CCCCN(C)C(=O)CCCNc1ncnc2c1ncn2[C@@H]1O[C@H](COP(=O)(O)OP(=O)(O)OP(=O)(O)O)[C@@H](O)[C@H]1O)C(=O)CCCNC(=O)CI
Velocity [7]: 14%
inhibition [8]: 0%
inhibition [13]: 0%
inhibition [9]: 0%
inhibition [14]: 12%
inhibition [15]: 0%
inhibition [16]: 0%
